# Results from different studies.
# Protocols differ between the studies behind these lines.
# Target: Serine/threonine-protein kinase/endoribonuclease IRE1 (ERN1, Homo sapiens, UniProt O75460)
SMILES,assay,setting,remaining binding
C[C@@H](c1ccc(-n2cnc3c(N)ncnc32)cc1)N1CCc2nn(C)c(Cc3ccccc3)c2C1=O,"binding, competition with immobilised ligand",0.1 µM,72%
CS(=O)(=O)N1CCCC(NC(=O)[C@H](CCC2CCCCC2)NC(=O)c2ccc(CNc3ncnc4c3nnn4-c3ccccc3)cc2)C1 (stereo partly drawn),"cell-free assay, competition with immobilised ligand",0.1 µM,100%
c1cncc(-c2cccc(Nc3nccc(NC4CCCCC4)n3)c2)c1,"binding, competition with immobilised ligand",10 µM,44%
COc1cnc(Nc2cccc(S(N)(=O)=O)c2)nc1N1CCN(c2ccccc2)CC1,"binding, competition with immobilised ligand",1 µM,73%
Cc1cnc(Nc2ccc(C(=O)N3CCC(N4CCCC4)CC3)cc2)nc1-c1cc2ccccc2s1,"binding, competition with immobilised ligand",1 µM,24%
CNC(=O)Nc1ccc2c(c1)CC[C@@]21OC(=O)N(CC(=O)N(Cc2ccc(F)cc2)[C@@H](C)C(F)(F)F)C1=O,"cell-free assay, competition with immobilised ligand",1 µM,56%
N[C@H]1CCN(c2nccc(-c3cnn4ncccc34)n2)C1,binding,1 µM,98%
Nc1ncc2c(n1)-c1c([nH]c3ccc(C#CC4CC4)cc13)CCCC2,"binding, competition with immobilised ligand",1 µM,100%
Cc1cnn2ncc(-c3ccnc(N(C)C)n3)c2c1,binding,1 µM,100%
C=CC(=O)N1CCC(C(=O)NCC(=O)N2CCN(c3nc(-c4cnc(N)nc4C(F)F)nc(N4CCOCC4)n3)CC2)CC1,"binding, competition with immobilised ligand",1 µM,100%
O=C(O)[C@@H]1[C@@H](Cn2nnc3ccccc3c2=O)CC[C@H]1C(=O)c1ccc(OCCC2CCOCC2)cc1,"cell-free assay, competition with immobilised ligand",1 µM,88%
c1cnn2ncc(-c3ccnc(N4CCC45COC5)n3)c2c1,binding,1 µM,69%
CN1CCN(c2cnc3c(C4CCN(C(=O)c5ccc(OC(F)(F)F)cc5N)CC4)ncnc3c2)CC1,"cell-free assay, competition with immobilised ligand",1 µM,99%
O=C(c1ccc(Nc2ncc(Cl)c(-c3ccc(Cl)s3)n2)cc1)N1CCC(N2CCCC2)CC1,"binding, competition with immobilised ligand",1 µM,35%
COc1ccnn2ncc(-c3ccnc(N(C)C)n3)c12,binding,1 µM,100%
O=C(NCCCN1CCOCC1)c1ccc(Nc2nccc(-c3cc4ccccc4s3)n2)cc1,"binding, competition with immobilised ligand",1 µM,52%
O=C(NCC1CCOCC1)c1n[nH]cc1NC(=O)c1c(F)cccc1F,"binding, competition with immobilised ligand",1 µM,65%
CN(c1nccc(-c2cnn3ncccc23)n1)C1CC1,binding,1 µM,100%
O=C(NCc1ncc(C(F)(F)F)cc1Cl)c1ccc2c(c1)C1(CCS(=O)(=O)CC1)[C@@H](C1CC1)N2S(=O)(=O)c1ccc(F)cc1,"cell-free assay, competition with immobilised ligand",1 µM,65%
F[C@@H]1CCN(c2nccc(-c3cnn4ncccc34)n2)C1,binding,1 µM,83%
COc1cccc(CNC(=O)c2nc3scc(COCc4ccc(C(=O)O)cc4)c3c(=O)[nH]2)c1,"cell-free assay, competition with immobilised ligand",1 µM,89.7%
